# Screens as filed in PubChem.
# MC4R antagonist: blocks human MC4R cAMP signaling. P32245. MC4R-expressing cells, MTII-stimulated cAMP, LANCE TR-FRET. inhibition, % at 6.5 µM. 360,000 tested, 0.48% active. AID 540295;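 active = inhibition above its plate's cutoff, the mean of tested wells on that plate plus 3 SD, cut at about 29% in these data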;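 note: 0% = Melanotan II alone and 100% = Melanotan II plus saturating MCL0020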
# Target sequence (P32245 whole entry, looked up): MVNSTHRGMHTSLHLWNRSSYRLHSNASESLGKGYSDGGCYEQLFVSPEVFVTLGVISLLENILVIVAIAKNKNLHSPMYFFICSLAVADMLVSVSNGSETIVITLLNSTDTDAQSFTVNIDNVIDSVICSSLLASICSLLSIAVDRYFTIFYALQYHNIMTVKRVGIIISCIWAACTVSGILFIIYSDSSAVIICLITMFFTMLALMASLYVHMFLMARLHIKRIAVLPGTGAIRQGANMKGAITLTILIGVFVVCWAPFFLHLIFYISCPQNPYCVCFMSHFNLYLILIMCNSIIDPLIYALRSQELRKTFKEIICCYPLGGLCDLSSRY
#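 Assay system: U2OS-MC4R stable cell line; Also added: Melanotan II; Technique: Eu-cAMP/anti-cAMP TR-FRET, emission 671 nm; Times: 30-min compound, 1-h challenge, 1-h detection, room temperature.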
# Granule exo inh: blocks lytic granule exocytosis; TALL-104 LAMP-1 surface exposure, flow cytometry; cells stimulated with thapsigargin and PMA; inhibition, % at 10 µM; 360,000 tested, 0.66% active; AID 651702;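 active = inhibition above about 55%, limit read from the data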
# T cell modulator: T cell immune modulation candidate; 2C CD8+ T cell-vesicle binding, flow cytometry; active compounds read low; response (vesicle binding), % at 7 µM; 330,000 tested, 0.068% active; AID 2052;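 active = response, share of CD8 T cells binding vesicles, and their 90th percentile fluorescence all below set limits, cut at about 80% in these data, passing the limit was not always enough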;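 note: values below 100% mean blocked vesicle binding to the CD8+ T cells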
#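 Read-out – percent CD8+ FL2 mean versus row control · System – murine 2C transgenic CD8+ T lymphocytes · Times – 1.5 h cell–vesicle binding at 37 °C, then 20 min icy labelling · Control set – naked vesicles low, QL9 vesicles with vehicle high · Detection – cytometric PE anti-B7-1 and Alexa647 anti-CD8 signals after 1% paraformaldehyde fixation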
# PGE2 EP2 inh: blocks the human prostaglandin E2 receptor EP2; P43116; C6 glioma cells expressing human EP2, cAMP TR-FRET; cells stimulated with saturating PGE2; inhibition, % at 25 µM; 260,000 tested, 0.52% active;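 active = percent inhibition above 40 after rounding to a whole number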;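 note: rat C6 glioma host cells with rolipram phosphodiesterase inhibitor present; the protocol text gives 20 µM as final concentration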
# MC4R barr agon: human MC4R agonism via beta-arrestin; P32245; U2OS MC4R beta-arrestin complementation, luminescence; percent of melanotan II response, DMSO zero; activation, % at 8.9 µM; 360,000 tested, 0.98% active;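 active = activation above a per-plate cutoff, the mean activation of sample wells on that plate plus 3 SD, cut at about 8% in these data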
# EP2 mod: EP2 receptor (human) modulation; P43116; EP2-expressing cells, cAMP HTRF FRET, PGE2 co-stimulation; 260,000 tested, 0.83% active; induction, % at 25 µM;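 active = compounds whose cAMP rise, as percent of the full-agonist control response, exceeds 60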;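 note: rat C6 glioma line stably carrying human EP2 under a CMV promoter; the protocol text gives 20 µM as final concentration; 100% = response of wells given 1 µM PGE2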
# * marks the source's active call; other numbers are inactive results; i = inactive; · = no result shown; ! = not confirmed by another sample. A selection: hits, their analogues and other compounds. The true share with any hit is near 2.6%.
SMILES,MC4R antagonist,Granule exo inh,T cell modulator,PGE2 EP2 inh,MC4R barr agon,EP2 mod
O=C(NCc1cccs1)c1cnc(Cl)c(Cl)c1,21,-2,128,2,-2,4
O=c1c2ccccc2c(-c2ccc(Cl)cc2)nn1-c1ccccc1,6,0,492,5,3,63*
CCN(C(=O)CSc1nc2scc(-c3ccccc3)c2c(=O)n1N)C1CCS(=O)(=O)C1 (configuration not stated),16,-4,·,·,-3,·
N#Cc1cccnc1N1CCN(C(=O)c2cccc3c2C(=O)c2ccc(-c4ccc(F)cc4OCc4ccccc4)cc2S3(=O)=O)CC1,8,0,339,·,-2,·
CCCCCCn1c(SCC(=O)Nc2cc(C)on2)nc2ccccc2c1=O,10,-1,121,6,12*,39
C=CC[C@@H](CC(=O)N[C@H](CO)Cc1ccccc1)C(=O)N[C@H](COC(=O)[C@@H](CC=C)CC(=O)OC(C)(C)C)Cc1ccccc1,12,-1,261,·,9.8*,·
O=C1c2ccccc2C(=O)N1Nc1ccccc1,5,1,716,·,0,15
O=C(COC(=O)c1ccc(F)cc1Cl)NC1CCCCCCC1,11,0,992,·,8.6*,·
CC(=O)N(Cc1ccccc1)c1nc(-c2ccccc2)cs1,5,0,121,8,-4,64*
Cc1cccc(OCCC(=O)Nc2ccc(F)c(Cl)c2)c1,-1,-5,473,13,8.9*,-57
CC1CCN(S(=O)(=O)c2cccc(C(=O)Oc3ccc([N+](=O)[O-])cc3)c2)CC1,1,-2,209,40*,2,-95
CC(C)(C)NC(=O)COC(=O)CCC(=O)c1ccc(F)cc1,17,2,371,89*,-1,-8
O=C(O)C(Cc1ccc(O)c([N+](=O)[O-])c1)N1C(=O)c2ccccc2C1=O (configuration not stated),3,-2,·,·,-3,·
Nc1ncnc2c1nc(Br)n2C1OC2COP(=O)(O)O[C@@H]2C1O (some centres not stated),·,·,·,2,·,93*
CCC(=O)OCCn1c(=O)c2cc3c(=O)n(CCOC(=O)CC)c(=O)c3cc2c1=O,0,2,195,95*,1,-10
CC(C)c1ccc(OCC(O)CN2CCN(c3ccccc3)CC2)cc1 (configuration not stated),-4,10,130,23,8.9*!,-20
Cc1cc(N2CCOCC2)ccc1/C=C\[N+](=O)[O-],3,-3,147,57*,-3,-39
CCO[P@]1(=O)OC[C@@H]2O[C@H](n3cnc4c(N)ncnc43)[C@H](O)[C@H]2O1,·,·,·,4,·,101*
CCN1/C(=C\c2ccc3cc(C)ccc3[n+]2CC)Sc2cc(C)c(C)cc21,0,73*,·,61*,3,-37
COc1ccc(C(=O)OCCN2CCCCC2)cc1,1,-5,296,8,2,21
COC(=O)c1c(NC(=O)C2CCCCC2)sc2c1CC(C)(C)NC2(C)C,-10,4,597,·,3,·
CCc1cc2ccc(OC)cc2nc1SCC(=O)Nc1ccc2c(c1)OCO2,·,·,·,12,·,76*
COc1cc(-c2cc(NC(C)=O)c3ncc(-c4ccccc4)n3c2)cc(OC)c1OC,24,29,·,·,4,·
CC(=O)c1cc(C#N)c(NCc2ccccc2)nc1C,-7,22,407,2,1,16
COc1ccc2[nH]c(=O)c(CN(CC3CCCO3)C(=O)Nc3ccc(F)cc3)cc2c1 (configuration not stated),8,-1,·,41*,1,-45
SMILES,MC4R antagonist,Granule exo inh,T cell modulator,PGE2 EP2 inh,MC4R barr agon,EP2 mod
CN(C)C(=O)CN1N=C(c2ccccc2)Cn2c(cc3sccc32)C1=O,·,·,·,·,·,-107
Cc1cc(C)n(-c2nc3ccccc3[nH]c2=O)n1,2,-3,131,15,1,0
Clc1cc(Br)ccc1OCCOCCOc1cccc2cccnc12,2,3,386,15,2,-47
CC1(C)N=C(N)N=C(N)N1c1cccc(C#N)c1,-5,0,·,·,-2,·
N#Cc1c(NC(=O)c2ccccc2)sc2c1CCCCC2,-1,-1,312,2,8.3*,-30
COC(=O)/C=C1\OC(c2ccccc2)=CC1=O,·,·,375,124*,·,-121
CCN1/C(=C/c2ccc3cccc(C)c3[n+]2CC)Sc2ccccc21,-13,76*,i,63*!,-3,-69
COc1ccc(-c2sc(NC(=O)c3ccc(C)cc3)nc2-c2ccc([N+](=O)[O-])cc2)cc1,8,2,346,4,-2,34
CC(=O)c1cccc(NC(=O)C2CCCN(S(=O)(=O)c3ccc(F)cc3)C2)c1 (configuration not stated),3,-4,171,5,-2,-18
COc1ccc(CN(C(=O)c2ccco2)c2ccc(C)c(C)c2)cc1,-2,0,421,7,-2,65*
CCOC(=O)c1cnc2ccc(OC)cc2c1NCc1ccccc1,4,-2,512,4,0,52
Oc1cc(-c2ccccc2)c2ccccc2c1,10,0,125,7,4,61*
COc1ccc(C)cc1S(=O)(=O)N(C)CC(=O)N1CCN(c2ccccc2)CC1,-3,-1,191,9,-1,4
N/C(Cc1cccc2ccccc12)=N\OC(=O)c1ccc(Br)o1,·,·,·,12,·,-27
Cc1ccn2cc(CCNC(=O)C3CCCCC3)nc2c1,4,0,277,11,0,6
NC(=O)Nc1cc(Cl)ccc1Cl,-1,-3,198,10,-2,-29
COc1cc(CNCCN2CCOCC2)ccc1OCc1ccc(Cl)cc1,14,16,223,23,0,-23
CCOC(=O)C1=C(O)/C(=C/c2cc(OC)c(OC)c(OC)c2)SC1=Nc1ccc(OC)cc1,-7,1,309,·,8.3*,1
COC1=CC(=O)C(O)=C/C1=C\C=C\c1ccccc1,·,·,·,111*,·,-32
COc1ccc(-c2nc(N)c3ncn([C@H]4O[C@H](CO)[C@@H](O)[C@@H]4O)c3n2)cc1,·,·,·,52*,·,11
